Shown are actives, neighbours in structure and some others; about 0.89% of the full set was active somewhere.
E-sel TNF inh: E-selectin induction blockers in HUVEC – imaging, immunofluorescence, high content, primary screen; inhibition, % at 2 µM; AID 1246, 2008; 0.71% of 120,000 active; HUVEC TNFa-induced E-selectin immunofluorescence;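 active means inhibition above the batch mean plus 3 SD, and confirmed as a hit on visual image review, cut at about 43% in these data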;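 further: 0% = TNF-stimulated DMSO wells and 100% = unstimulated control wells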
HSV augment: enhancers of HSV replication in host cells, fold increase, host cell viability; AID 1956, 2009; 0.005% of 220,000 active; HSV replication augmentation in cells; maximum fold increase; in the data active means maximum fold increase above about 1.5; tested in PC3 cells
TNF death inh: inhibitors of TNF-alpha triggered necroptosis, primary screen, cell-based, Jurkat FADD-/-, single concentration; Jurkat FADD-/- TNF necroptosis rescue, ATP luminescence, 24 h; 0 = TNF only, 100 = no-TNF cells; activation (protection from cell death), % at 10 µM; 0.068% of 220,000 active; AID 463075, 2010;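 active means activation, meaning protection from cell death, of at least 50% relative to plate controls; inactive means activation below 50%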;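 further: necroptosis triggered by 40 ng/mL TNF-alpha added together with compound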
L929 necroptosis: inhibitors of zVAD-triggered necroptosis, primary screen, L929 cells | viability rescue, % at 10 µM | 0.38% of 220,000 active | AID 1377, 2008 | L929 zVAD necroptosis rescue, ATP luminescence, 24 h; with zVAD 60 µM;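 active means activation, scaled between plate controls, above about 75%, limit read from the data; inactive means activation under that limit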;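 further: 0% = zVAD with DMSO and 100% = DMSO alone without zVAD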
MDM2 E3 inh: MDM2-luciferase reporter signal enhancers, primary screen, MDM2 E3 ligase inhibitor project, cell-based, luminescence, 1536-well; E3 ubiquitin-protein ligase Mdm2 (Homo sapiens), Q00987; cell-based MDM2 ubiquitination luciferase reporter, 2 h; 0 = plate control, 100 = twice control, blank-subtracted; signal enhancement, % at 5 µM; 0.11% of 210,000 active;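 active means signal enhancement of 30% or more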;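 further: luminescence tracks abundance of the self-degrading MDM2-luciferase fusion protein; higher signal means inhibition of MDM2 E3 ligase activity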
Target sequence (Q00987 whole entry, looked up, the tested form may be a part): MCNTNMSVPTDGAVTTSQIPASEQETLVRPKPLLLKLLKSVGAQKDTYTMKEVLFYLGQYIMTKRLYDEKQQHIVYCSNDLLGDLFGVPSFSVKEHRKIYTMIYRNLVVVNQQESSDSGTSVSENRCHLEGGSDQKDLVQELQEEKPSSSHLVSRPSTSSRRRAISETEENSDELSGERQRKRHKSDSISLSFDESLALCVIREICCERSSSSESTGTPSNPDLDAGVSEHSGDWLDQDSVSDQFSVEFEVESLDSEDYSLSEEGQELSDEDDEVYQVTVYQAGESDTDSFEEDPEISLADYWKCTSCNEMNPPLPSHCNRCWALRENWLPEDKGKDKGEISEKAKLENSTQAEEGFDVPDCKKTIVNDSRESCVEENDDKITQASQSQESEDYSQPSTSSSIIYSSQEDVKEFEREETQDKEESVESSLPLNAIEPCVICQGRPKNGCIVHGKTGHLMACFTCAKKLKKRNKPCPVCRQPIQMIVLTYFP
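Assay system: mammalian cells stably expressing self-ubiquitinating, self-degrading MDM2 E3–luciferase fusion. Quantity: 2000 cells in each well. Medium: DMEM culture medium. Compound dosing: single-point 5 µM. Timing: cell settling 4 h, compound treatment 2 h, both 37 °C. Technique: luciferase luminescence. Read-out basis: percent signal gain over controls, blank-subtracted. Benchmarks: plate controls and plate blanks.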
zVAD necrop conf: inhibitors of zVAD-triggered necroptosis in L929, confirmation, L929 cells, duplicate runs; shares compounds with L929 necroptosis; L929 zVAD-induced necroptosis rescue, ATP luminescence, 24 h; activation (protection from necroptosis), % at 10 µM; 16% of 760 active;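 active means mean protection from necroptosis of at least 50% over duplicate tests; inactive means mean protection below 50%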;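 further: 0% = cells with zVAD alone and 100% = vehicle cells without zVAD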
* marks the source's active call; other numbers are inactive results; i = inactive; nt = no result given.

SMILES	E-sel TNF inh	HSV augment	TNF death inh	L929 necroptosis	MDM2 E3 inh	zVAD necrop conf
Cc1cc(-c2nnc(CCC(=O)N(C)Cc3cccc4ccccc34)o2)no1	nt	i	1	0	-4	nt
O=C1CC[C@@H](CN(Cc2ccccn2)Cc2nc(Cc3cccc(C(F)(F)F)c3)no2)N1	-13	i	1	-1	-7	nt
COc1ccc(NC(=O)/C(C#N)=C\c2ccc(OCc3ccc(C(=O)O)cc3)c(OC)c2)cc1	nt	i	0	2	30*	nt
COC(C(=O)Nc1ccccc1F)c1ccccc1 (configuration not stated)	8	i	84*	10	-8	nt
O=c1[nH]c2ccccc2nc1/C=C/c1ccc(O)cc1	nt	nt	-6	81*	-10	82*
COCCOc1cc2ncnc(N3CCC(C(=O)O)CC3)c2cc1OCCOC	nt	i	5	0	-13	nt
CCOC(=O)CCS(=O)(=O)c1nc(-c2ccccc2)cc(C(F)(F)F)n1	48	i	-14	1	0	nt
NS(=O)(=O)c1ccc(N/C=C\C(=O)c2ccc(F)cc2)cc1	14	i	-2	1	-11	nt
Cc1ccc(C2CC(=O)NC(SCC(=O)Nc3nccs3)=C2C#N)cc1 (configuration not stated)	nt	i	92*	96*	-15	85*
O=C(Nc1nccs1)c1ccc(CSc2nnnn2-c2ccccc2)cc1	9	i	14	87*	2	89*
CCCN1CCC(=O)N([C@H](CSc2ccc(OC)cc2)c2ccccc2)CC1	nt	i	2	0	15	nt
CSc1ccc(NC(=O)Nc2ccc(C(=O)NCC(=O)O)cc2)cc1	nt	i	3	1	-18	nt
O=C(Nc1ccc2c(c1)OCO2)Nc1ccc(Br)cn1	-16	i	8	79*	-4	1
CC(=O)Nc1ccc(NC(=O)c2cc(C)nn2-c2ccccc2)cc1	2	i	-2	0	-1	nt
CNS(=O)(=O)c1ccc(C(C)(C)C)cc1	nt	i	1	17	3	nt
COc1ccc(-n2cc(C#N)c(=O)n(Cc3ccc(F)cc3)c2=O)cc1	nt	i	-1	3	-3	nt
CCN(CC)CCCNC(=O)c1cc2c(=O)n(C)c3ccccc3c2n1C	-5	i	4	77*	-8	33
CC(=Nc1ccccc1)C1=C(O)CC(C)(C)CC1=O	nt	i	0	0	17	nt
CCOc1cc(/C=C/C(=O)c2ccc(O)cc2)ccc1OCC(=O)N(C)C	54	i	8	105*	-16	25
COC(=O)C1=C(C(=O)OC)[C@@H]2Nc3ccccc3[C@@]23C[C@@H](C(=O)OC)N(C(=O)CC(C)C)C3=N1	nt	i	nt	nt	nt	nt
COc1cc(NC(=O)c2cccnc2Sc2ccc(Cl)cc2)cc(OC)c1OC	nt	i	4	77*	-10	42
COc1ccc(C2C(C(=O)Nc3cccnc3)=C(C)Nc3nc(-c4cccs4)nn32)cc1 (configuration not stated)	100*	i	-1	0	nt	nt
Cc1[nH]nc2c1C(c1c[nH]c3ccccc13)C(C#N)=C(N)O2 (configuration not stated)	nt	i	-5	77*	-5	37
CCOc1ccc(-n2nc(C(=O)N3CCN(CC)CC3)c3ccccc3c2=O)cc1	66*	i	-2	0	-4	nt
Cc1ccc(NC(=S)NNC(=O)c2ccccc2O)c(C)c1	nt	i	-1	0	-7	nt
SMILES	E-sel TNF inh	HSV augment	TNF death inh	L929 necroptosis	MDM2 E3 inh	zVAD necrop conf
COc1ccccc1NC(=O)c1[nH]c(C)c(C(C)=O)c1C	5	i	-4	1	-11	nt
N#CCOc1ccc2oc(-c3ccco3)cc(=O)c2c1	nt	i	-2	76*	-10	1
O=C1c2ccccc2C(=O)N1Cc1cnc(N2CCN(c3ccccc3)CC2)s1	nt	i	-1	3	-5	nt
O=C(Nc1nccs1)c1ccc(S(=O)(=O)N2CCOCC2)cc1	nt	i	44	82*	4	68*
COc1ccc(C)cc1S(=O)(=O)N(C)CC(=O)NC1CCCCC1	-18	i	-1	-1	30*	nt
CNC(=O)c1cc(Nc2nnc(-c3ccc(O)cc3)c3ccccc23)ccc1OC	nt	i	-2	80*	-2	2
